# FGF22 binding: shifts melting point of recombinant human FGF22. Q9HCT0. recombinant FGF22 thermal shift, SYPRO orange fluorescence; percent of sucrose octasulfate shift, DMSO zero. activity (Tm shift, normalised), % at 9.99 µM. hit rate 1.5% among 340,000. AID 651658;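 active = mean Tm shift, scaled 0 neutral to 100 positive control, at about 1.3% or above, every replicate too, limit read from the data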
# SIRT5 block: sirtuin-5 (human) deacylase inhibition. Q9NXA8. AID 652115. hit rate 1.1% among 330,000. inhibition, % at 15 µM. Purified SirT5, succinyl-peptide AMC, trypsin-coupled fluorescence; in the data active = inhibition above about 15%
# NSD2 HMT inh: NSD2 (human) methyltransferase inhibition. NSD2 peptide methylation, AlphaScreen, 120 min. inhibition, % at 12.5 µM. AID 743445. hit rate 0.54% among 310,000; in the data active = inhibition above about 50%
# Target sequence (O96028 whole entry, looked up): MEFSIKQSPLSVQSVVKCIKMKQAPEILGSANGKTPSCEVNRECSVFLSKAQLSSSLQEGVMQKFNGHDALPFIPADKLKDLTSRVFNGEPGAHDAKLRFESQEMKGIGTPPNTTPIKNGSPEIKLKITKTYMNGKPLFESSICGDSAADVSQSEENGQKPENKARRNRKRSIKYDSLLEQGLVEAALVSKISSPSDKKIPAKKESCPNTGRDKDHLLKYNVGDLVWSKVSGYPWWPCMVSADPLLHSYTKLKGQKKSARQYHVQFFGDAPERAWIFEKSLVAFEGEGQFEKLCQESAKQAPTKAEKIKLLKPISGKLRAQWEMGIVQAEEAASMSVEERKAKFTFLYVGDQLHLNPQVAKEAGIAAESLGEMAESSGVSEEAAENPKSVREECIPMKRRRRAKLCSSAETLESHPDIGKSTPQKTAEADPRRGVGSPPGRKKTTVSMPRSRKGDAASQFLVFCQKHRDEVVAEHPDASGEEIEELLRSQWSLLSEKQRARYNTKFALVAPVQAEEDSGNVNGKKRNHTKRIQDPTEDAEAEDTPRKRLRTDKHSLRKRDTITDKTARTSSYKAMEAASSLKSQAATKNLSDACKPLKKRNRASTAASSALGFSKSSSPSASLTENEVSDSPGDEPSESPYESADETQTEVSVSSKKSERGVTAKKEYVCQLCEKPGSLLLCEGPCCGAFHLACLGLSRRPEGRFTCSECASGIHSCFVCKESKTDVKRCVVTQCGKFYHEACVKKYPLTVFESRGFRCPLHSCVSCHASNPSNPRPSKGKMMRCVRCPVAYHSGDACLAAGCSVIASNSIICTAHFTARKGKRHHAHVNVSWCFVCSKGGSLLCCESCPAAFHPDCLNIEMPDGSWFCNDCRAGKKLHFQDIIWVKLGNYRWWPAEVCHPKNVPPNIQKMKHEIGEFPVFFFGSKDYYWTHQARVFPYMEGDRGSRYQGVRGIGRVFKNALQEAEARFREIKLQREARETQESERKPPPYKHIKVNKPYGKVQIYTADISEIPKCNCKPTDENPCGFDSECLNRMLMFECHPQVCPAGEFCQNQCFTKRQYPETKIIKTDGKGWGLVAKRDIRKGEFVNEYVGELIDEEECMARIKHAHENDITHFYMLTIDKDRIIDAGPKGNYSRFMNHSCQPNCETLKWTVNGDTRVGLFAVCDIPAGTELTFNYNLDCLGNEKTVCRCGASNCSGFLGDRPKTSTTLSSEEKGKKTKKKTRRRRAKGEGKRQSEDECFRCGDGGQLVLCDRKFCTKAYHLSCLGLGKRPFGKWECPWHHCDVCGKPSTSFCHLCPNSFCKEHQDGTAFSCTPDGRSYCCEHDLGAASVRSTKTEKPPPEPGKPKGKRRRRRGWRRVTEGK
# Casp6 inh: blocks human caspase-6 cleavage activity; purified caspase-6, Z-VEID-R110 cleavage fluorescence; AID 686996; hit rate 0.53% among 350,000; P55212; inhibition, % at 12.5 µM;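 active = mean inhibition across replicates at least about 35%, with every replicate also reaching that limit, limit read from the data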;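 note: 0% = median of neutral control wells and 100% = no fluorescence left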
# UCH37 inh: blocks the human deubiquitinase UCH37 | Q9Y5K5 | purified proteasome/UCH37, Ub-AMC cleavage fluorescence | inhibition, % (test concentration not listed) | hit rate 0.33% among 330,000 | AID 588478;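 active = mean inhibition over replicate wells above about 20%, limit read from the data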;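 note: 0% = compound-free wells with enzyme and 100% = wells lacking proteasome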
#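 Material: human UCH37 enzyme supplied as purified proteasome complex. Measure: % inhibition of Ub-AMC cleavage fluorescence. Medium: pH 7.4 Tris-HCl (50 mM) with ovalbumin, ATP-MgCl2, DTT. Times: 30 min preincubation with enzyme, 25 min cleavage at room temperature. Detection: AMC fluorescence intensity at 355/460 nm.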
# Numbers without * were called inactive; · = not tested or not shown. Only some compounds are listed: those with a hit (about 2.6% of all), similar ones and a draw of the others.
SMILES,FGF22 binding,SIRT5 block,NSD2 HMT inh,Casp6 inh,UCH37 inh
CO[C@@H](CN(C)Cc1ccc(-c2ccccn2)cc1)[C@H](C)CN(C(=O)Nc1ccc(F)cc1)[C@H](C)CO,8.2*,0,·,-3,·
O=C(CN1CCOCC1)N[C@@H]1CC[C@H](CCNC(=O)C2CCCCC2)O[C@H]1CO,0,15*,·,-1,·
C=C(C)CN(CC)C(=O)CSc1nc(O)cc(=O)n1C1CCCC1,43*,1,4,-2,2
COc1cc(C=NN2CCN(Cc3ccc(C)cc3)CC2)cc(OC)c1O,·,·,·,·,0
O=Cc1cccc(OC(=O)/C=C/c2ccco2)c1,0,2,2,87*,4
O=C(N[C@H]1CC[C@@H](CCn2cc(C3(O)CCCC3)nn2)O[C@H]1CO)C1CCCCC1,0,0,·,-2,·
C[C@@H]1CN([C@@H](C)CO)C(=O)c2cccc(NC(=O)Nc3ccc(C(F)(F)F)cc3)c2O[C@H]1CN(C)C(=O)Nc1ccc2c(c1)OCO2,0,·,·,·,·
CO[C@H]1CN(C)C(=O)c2cc(NS(C)(=O)=O)ccc2OC[C@H](C)N(CC2CC2)C[C@@H]1C,0,-4,·,7,·
COc1cc(C2NCCc3c2[nH]c2ccccc32)ccc1OC(C)C (stereo not drawn),44*,-1,21,-4,·
CCC(=O)N(C)C[C@@H]1Oc2cc(/C=C/c3ccccc3)ccc2S(=O)(=O)N([C@@H](C)CO)C[C@@H]1C,0,6,·,4,·
CC(C)(C)OC(=O)N1CCC(NC(=O)c2[nH]cnc2C(=O)Nc2ccc(Br)cc2F)CC1,0,-4,·,-2,·
COc1cc(/C=C2\NC(=O)NC2=O)cc(Br)c1OC,0,17*,16,4,6
C[C@@H]1CN([C@H](C)CO)C(=O)c2c(c3ccccc3n2C)-c2ccccc2CO[C@@H]1CN(C)S(=O)(=O)c1ccc(C(F)(F)F)cc1,0,32*,·,-2,·
O=C(O)C1CSC(c2ccncc2)N1 (stereo not drawn),·,·,·,·,3
CN(C)S(=O)(=O)c1ccc(C(=O)NCCN2C(=O)S/C(=C\c3cccnc3)C2=O)cc1,43*,-2,-2,2,2
CCOC(=O)C1CCCN(Cc2cc(Br)ccc2OC)C1 (stereo not drawn),·,·,·,·,3
C[C@@H]1CN([C@H](C)CO)C(=O)c2cc(NC(=O)c3ccccc3)ccc2O[C@@H](C)CCCCO[C@@H]1CN(C)C(=O)c1ccccc1,1.4*,·,·,·,·
CCNC(=O)C[C@@H]1CC[C@H]2[C@@H](COC[C@H](O)CN2C(=O)c2cccnc2)O1,0,17*,·,-1,·
O=C(O)c1cc(-c2ccccc2)n(-c2ccccc2)n1,·,·,·,·,5
C[C@@H]1CN([C@@H](C)CO)C(=O)c2cc(NS(=O)(=O)c3ccc(F)cc3)ccc2O[C@@H](C)CCCCO[C@@H]1CN(C)S(=O)(=O)c1ccc(Cl)cc1,0,25*,·,-1,·
c1ccc(-c2nnc(-c3ccccc3)nn2)cc1,0,4,0,0,7
COCC#Cc1cnc2c(c1)C(=O)N([C@@H](C)CO)C[C@@H](C)[C@@H](CN(C)C(=O)c1ccc(F)cc1)O2,0,31*,·,0,·
Cc1ccc(C)c(SCC(=O)NC(=O)NCc2ccccc2)c1,·,·,3,·,1
Cc1ccc(S(=O)(=O)Nc2c(C)nn(C)c2C)cc1C,0,-3,-3,0,1
CN(C)c1cccc(-c2csc(N3CCC(C(N)=O)CC3)n2)c1,0,1,·,-1,2
CC1CN(C(=O)c2cc3cc([N+](=O)[O-])ccc3s2)CC(C)O1 (stereo not drawn),44*,-2,-3,1,4
C/C=C/c1ccc2c(c1)O[C@@H](CN(C)Cc1ccccc1F)[C@H](C)CN([C@@H](C)CO)S2(=O)=O,0,19*,·,-1,·
Cc1cc(C)cc(Nc2cc(C)nc3nc(C)nn23)c1,0,16*,·,-1,6
COc1ccc(S(=O)(=O)N(C)C[C@H]2OCCCC[C@@H](C)Oc3ccc(NS(=O)(=O)c4ccc(F)cc4)cc3C(=O)N([C@@H](C)CO)C[C@H]2C)cc1,0,18*,·,1,·
O=C(CN1C(=O)NC2(CCCC2)C1=O)N1CCc2ccccc2C1,43*,0,-2,1,2

# Screening results as filed in PubChem BioAssay.
